# Experimental data: ChEMBL document CHEMBL1240344, “Phage-encoded combinatorial chemical libraries based on bicyclic peptides” (Nat Chem Biol, 2009)
# Calls of active or inactive are those of the source. The calls are words filed in the database; no cut-off is given here. Starred links: 1 amine or outer side, 2 acyl side, 3 side chain; linkers in the order of their positions; H or OH if unused. Positions of bridges follow the written chain, without caps; N, C: chain ends. Residues, ends and D or L forms follow the SMILES beside them. TBMB = c1c(C[*:1])cc(C[*:3])cc1C[*:2]
# Assays:
# [1] = biological target: Urokinase-type plasminogen activator (Homo sapiens, UniProt P00749); experiment: Binding affinity to urokinase-type plasminogen activator
# [2] = biological target: Angiotensin-converting enzyme 2 (Homo sapiens, UniProt Q9BYF1); experiment: Binding affinity to angiotensin converting enzyme 2
# Chain of Angiotensin-converting enzyme 2 (Q9BYF1 whole entry): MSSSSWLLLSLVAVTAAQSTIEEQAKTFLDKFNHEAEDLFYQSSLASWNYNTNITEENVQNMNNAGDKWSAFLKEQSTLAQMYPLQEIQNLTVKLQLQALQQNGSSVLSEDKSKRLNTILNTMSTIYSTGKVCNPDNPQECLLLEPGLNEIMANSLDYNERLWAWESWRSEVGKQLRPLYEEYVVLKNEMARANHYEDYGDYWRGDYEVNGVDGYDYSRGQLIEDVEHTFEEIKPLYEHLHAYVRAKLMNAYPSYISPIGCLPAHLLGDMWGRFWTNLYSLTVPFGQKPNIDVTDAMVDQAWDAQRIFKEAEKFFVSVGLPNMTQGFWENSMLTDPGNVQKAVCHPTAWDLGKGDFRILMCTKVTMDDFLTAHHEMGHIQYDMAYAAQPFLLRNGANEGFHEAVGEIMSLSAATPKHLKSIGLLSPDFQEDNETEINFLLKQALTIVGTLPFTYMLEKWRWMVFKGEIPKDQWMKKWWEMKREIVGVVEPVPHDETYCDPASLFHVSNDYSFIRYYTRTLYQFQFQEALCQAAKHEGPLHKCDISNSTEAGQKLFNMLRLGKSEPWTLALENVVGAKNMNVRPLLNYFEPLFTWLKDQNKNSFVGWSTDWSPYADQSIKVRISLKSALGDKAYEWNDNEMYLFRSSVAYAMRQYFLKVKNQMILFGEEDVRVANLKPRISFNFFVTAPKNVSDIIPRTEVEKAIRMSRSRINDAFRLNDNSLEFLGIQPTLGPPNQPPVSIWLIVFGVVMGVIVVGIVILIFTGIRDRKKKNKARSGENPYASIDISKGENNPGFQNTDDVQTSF
# [3] = Chemical stability of compound assessed as drug cleavage in presence of plasma kallikrein after 24 hrs at 37 degC by mass spectrometric analysis; type: physicochemical; details: read-out: Activity
# Outline: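 The peptide was incubated with human plasma kallikrein. Cleavage was detected by mass spectrometry as an 18 Da mass gain, and the cleaved fraction was estimated.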
# [4] = Chemical stability assessed as compound cleavage in presence of Aeromonas proteolytica by mass spectrometric analysis; type: physicochemical
# Outline: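 The kallikrein-cleaved peptide was incubated with leucyl aminopeptidase from Aeromonas proteolytica. The products were analysed by mass spectrometry to locate the cleavage site.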
# Plasma kallikrein [5] = biological target: T1, Plasma kallikrein (Homo sapiens, UniProt P03952); experiment: Inhibition of kallikrein-mediated intrinsic coagulation pathway in human plasma assessed as reduction in factor 12a generation at 160 nM by colorimetric assay; type: cell-free
# T1 sequence (P03952 20-390 limits assumed): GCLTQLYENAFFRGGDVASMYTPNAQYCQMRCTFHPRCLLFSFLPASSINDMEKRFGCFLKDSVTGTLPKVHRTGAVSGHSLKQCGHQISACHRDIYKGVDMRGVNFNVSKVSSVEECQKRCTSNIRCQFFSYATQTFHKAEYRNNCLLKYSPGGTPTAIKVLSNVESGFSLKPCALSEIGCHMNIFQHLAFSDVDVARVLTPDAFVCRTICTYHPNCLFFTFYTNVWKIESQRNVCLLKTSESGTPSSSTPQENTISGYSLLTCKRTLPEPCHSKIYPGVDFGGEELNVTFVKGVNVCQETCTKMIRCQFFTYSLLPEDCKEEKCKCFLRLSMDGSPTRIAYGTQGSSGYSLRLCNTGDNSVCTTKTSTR
# T1 sequence (P03952 391-638 limits assumed): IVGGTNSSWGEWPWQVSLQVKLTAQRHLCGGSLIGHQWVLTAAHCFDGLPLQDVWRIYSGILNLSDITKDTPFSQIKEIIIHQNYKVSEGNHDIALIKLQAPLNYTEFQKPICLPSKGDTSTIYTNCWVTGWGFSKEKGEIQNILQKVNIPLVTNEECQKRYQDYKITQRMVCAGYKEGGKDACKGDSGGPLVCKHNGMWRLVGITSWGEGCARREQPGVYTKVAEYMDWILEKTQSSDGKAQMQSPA
# Outline: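 Human plasma was triggered with kaolin to start the intrinsic pathway. Factor XIIa activity was then read with a colorimetric substrate.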
# Plasma kallikrein [6] = biological target: T1, Plasma kallikrein; experiment: Inhibition of human plasma kallikrein using Z-Phe-Arg-AMC substrate after 30 mins by spectrophotometric assay
# [7] = biological target: Plasma kallikrein (Mus musculus) (UniProt P26262); experiment: Inhibition of mouse plasma kallikrein at 10 uM using Z-Phe-Arg-AMC substrate after 30 mins by spectrophotometric assay; type: cell-free
# Chain of Plasma kallikrein (Mus musculus) (P26262 20-390 limits assumed): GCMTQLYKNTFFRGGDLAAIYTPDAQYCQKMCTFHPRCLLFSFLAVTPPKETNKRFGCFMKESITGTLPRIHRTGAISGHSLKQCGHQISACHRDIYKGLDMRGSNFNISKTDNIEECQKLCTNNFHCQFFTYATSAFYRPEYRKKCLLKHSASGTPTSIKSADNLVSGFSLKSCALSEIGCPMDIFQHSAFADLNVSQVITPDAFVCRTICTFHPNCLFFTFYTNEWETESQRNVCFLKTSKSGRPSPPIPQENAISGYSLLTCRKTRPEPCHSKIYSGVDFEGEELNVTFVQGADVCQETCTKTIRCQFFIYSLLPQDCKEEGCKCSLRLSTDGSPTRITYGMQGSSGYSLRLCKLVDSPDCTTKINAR
# Chain of Plasma kallikrein (Mus musculus) (P26262 391-638 limits assumed): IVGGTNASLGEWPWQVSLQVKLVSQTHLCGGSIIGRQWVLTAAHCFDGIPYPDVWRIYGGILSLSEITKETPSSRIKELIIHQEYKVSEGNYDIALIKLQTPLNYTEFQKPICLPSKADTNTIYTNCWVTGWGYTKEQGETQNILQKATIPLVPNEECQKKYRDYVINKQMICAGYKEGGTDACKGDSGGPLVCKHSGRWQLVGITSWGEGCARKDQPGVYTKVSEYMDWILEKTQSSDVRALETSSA
# [8] = biological target: Coagulation factor XI (Homo sapiens) (UniProt P03951); experiment: Inhibition of human factor 11a at 10 uM using Z-Phe-Arg-AMC substrate after 30 mins by spectrophotometric assay
# Chain of Coagulation factor XI (Homo sapiens) (P03951 19-387 limits assumed): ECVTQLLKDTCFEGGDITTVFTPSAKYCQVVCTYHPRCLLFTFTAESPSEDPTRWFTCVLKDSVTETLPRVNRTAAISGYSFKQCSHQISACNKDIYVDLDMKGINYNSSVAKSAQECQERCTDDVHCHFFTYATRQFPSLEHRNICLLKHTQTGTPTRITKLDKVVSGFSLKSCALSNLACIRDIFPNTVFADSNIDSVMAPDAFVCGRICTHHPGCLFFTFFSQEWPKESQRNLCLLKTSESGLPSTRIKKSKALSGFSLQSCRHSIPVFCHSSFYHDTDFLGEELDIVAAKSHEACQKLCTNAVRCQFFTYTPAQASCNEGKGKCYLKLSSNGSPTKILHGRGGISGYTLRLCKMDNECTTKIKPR
# Chain of Coagulation factor XI (Homo sapiens) (P03951 388-625 limits assumed): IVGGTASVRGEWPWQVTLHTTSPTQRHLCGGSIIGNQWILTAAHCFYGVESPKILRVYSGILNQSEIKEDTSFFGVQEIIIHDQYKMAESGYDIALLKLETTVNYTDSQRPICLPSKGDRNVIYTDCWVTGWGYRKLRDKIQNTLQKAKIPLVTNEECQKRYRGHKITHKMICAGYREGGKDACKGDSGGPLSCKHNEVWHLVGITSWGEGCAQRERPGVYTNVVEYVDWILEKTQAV
# [9] = biological target: Prothrombin (Homo sapiens) (UniProt P00734); experiment: Inhibition of human thrombin at 10 uM using Boc-Phe-Ser-Arg-AMC substrate after 30 mins by spectrophotometric assay
# [10] = Binding affinity to chymotrypsin
# [11] = biological target: T2, Deoxyribonuclease-2-alpha (Homo sapiens, UniProt O00115); experiment: Binding affinity to Dnase 2
# T2 sequence (O00115 whole entry): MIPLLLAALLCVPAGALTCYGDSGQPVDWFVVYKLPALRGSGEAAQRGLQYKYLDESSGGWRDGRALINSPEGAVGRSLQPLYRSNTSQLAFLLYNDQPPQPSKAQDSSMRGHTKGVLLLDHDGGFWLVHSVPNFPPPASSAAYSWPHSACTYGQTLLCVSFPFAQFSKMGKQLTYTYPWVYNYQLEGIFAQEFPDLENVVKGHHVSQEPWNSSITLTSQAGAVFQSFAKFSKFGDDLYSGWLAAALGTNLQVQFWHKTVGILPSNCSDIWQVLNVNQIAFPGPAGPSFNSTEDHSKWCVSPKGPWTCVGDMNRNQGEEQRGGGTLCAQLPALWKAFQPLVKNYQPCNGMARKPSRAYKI
# [12] = biological target: T3, Prostate-specific antigen (Homo sapiens, UniProt P07288); experiment: Binding affinity to prostate specific antigen
# T3 sequence (P07288 whole entry): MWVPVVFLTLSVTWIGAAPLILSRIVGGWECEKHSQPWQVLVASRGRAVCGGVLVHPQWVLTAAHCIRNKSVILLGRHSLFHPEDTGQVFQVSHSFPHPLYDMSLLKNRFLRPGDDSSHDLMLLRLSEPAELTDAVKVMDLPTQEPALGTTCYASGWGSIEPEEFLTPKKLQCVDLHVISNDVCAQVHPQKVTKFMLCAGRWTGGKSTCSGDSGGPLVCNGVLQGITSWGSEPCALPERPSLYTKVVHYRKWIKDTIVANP
# [13] = Binding affinity to beta-lactamase
# [14] = biological target: Coagulation factor VII/tissue factor (Homo sapiens, UniProt P08709); experiment: Binding affinity to tissue factor/factor 7a; type: protein-complex assay
# Chain of Coagulation factor VII/tissue factor (P08709 61-212 limits assumed): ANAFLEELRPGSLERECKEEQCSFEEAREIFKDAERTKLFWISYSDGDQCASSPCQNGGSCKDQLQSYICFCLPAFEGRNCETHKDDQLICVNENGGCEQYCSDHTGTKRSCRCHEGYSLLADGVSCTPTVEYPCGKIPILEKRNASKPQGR
# Chain of Coagulation factor VII/tissue factor (P08709 213-466 limits assumed): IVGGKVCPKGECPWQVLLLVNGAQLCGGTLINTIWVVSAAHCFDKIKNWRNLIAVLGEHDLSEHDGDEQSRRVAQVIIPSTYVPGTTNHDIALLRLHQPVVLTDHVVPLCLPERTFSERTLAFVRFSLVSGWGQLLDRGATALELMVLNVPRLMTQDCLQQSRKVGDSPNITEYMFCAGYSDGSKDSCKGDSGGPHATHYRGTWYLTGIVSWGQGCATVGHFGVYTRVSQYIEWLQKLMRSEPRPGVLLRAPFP
# Chain of Coagulation factor VII/tissue factor (P13726 33-295 partner limits assumed): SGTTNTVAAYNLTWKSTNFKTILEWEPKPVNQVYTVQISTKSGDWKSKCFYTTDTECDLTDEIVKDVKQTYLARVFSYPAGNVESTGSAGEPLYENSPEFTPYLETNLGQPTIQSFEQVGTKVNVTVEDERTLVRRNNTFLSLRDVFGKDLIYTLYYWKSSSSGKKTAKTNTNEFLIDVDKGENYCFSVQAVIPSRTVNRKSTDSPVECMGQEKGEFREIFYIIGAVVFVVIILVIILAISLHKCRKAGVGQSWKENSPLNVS
# [15] = biological target: Receptor tyrosine-protein kinase erbB-2 (Homo sapiens, UniProt P04626); experiment: Binding affinity to ErbB-2
# Chain of Receptor tyrosine-protein kinase erbB-2 (P04626 whole entry): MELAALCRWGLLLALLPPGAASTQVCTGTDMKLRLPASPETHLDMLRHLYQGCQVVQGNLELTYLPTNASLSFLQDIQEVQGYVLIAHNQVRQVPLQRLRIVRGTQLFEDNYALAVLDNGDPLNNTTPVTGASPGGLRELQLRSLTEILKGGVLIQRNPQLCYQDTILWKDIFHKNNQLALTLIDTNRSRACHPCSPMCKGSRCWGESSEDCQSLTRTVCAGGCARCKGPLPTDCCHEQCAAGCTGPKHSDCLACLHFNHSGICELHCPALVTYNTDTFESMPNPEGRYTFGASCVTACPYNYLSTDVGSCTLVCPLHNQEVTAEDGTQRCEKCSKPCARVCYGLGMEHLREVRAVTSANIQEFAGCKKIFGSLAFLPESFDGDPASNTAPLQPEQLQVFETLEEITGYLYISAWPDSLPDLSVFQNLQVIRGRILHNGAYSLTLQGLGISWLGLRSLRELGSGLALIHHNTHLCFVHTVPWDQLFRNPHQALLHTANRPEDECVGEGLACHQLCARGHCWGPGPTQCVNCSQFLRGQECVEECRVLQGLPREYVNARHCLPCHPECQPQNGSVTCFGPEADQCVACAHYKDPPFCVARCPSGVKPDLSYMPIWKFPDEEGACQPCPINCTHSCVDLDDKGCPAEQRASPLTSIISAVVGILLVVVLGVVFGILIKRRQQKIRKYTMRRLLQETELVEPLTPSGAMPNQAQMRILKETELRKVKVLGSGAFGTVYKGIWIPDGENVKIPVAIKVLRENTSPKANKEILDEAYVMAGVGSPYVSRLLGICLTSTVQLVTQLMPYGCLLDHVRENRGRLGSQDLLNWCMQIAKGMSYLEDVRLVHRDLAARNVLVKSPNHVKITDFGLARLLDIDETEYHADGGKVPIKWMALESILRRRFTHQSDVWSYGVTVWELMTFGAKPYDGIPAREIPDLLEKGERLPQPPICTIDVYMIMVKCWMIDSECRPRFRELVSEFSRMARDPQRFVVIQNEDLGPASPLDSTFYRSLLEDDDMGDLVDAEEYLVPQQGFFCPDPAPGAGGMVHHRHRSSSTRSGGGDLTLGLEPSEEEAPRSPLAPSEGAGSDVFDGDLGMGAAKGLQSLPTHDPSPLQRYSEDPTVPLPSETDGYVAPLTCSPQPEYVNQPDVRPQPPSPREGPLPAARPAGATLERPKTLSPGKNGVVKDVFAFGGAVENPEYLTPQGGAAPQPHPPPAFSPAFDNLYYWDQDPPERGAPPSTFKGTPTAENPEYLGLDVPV
# Kallikrein-2 = biological target: T4, Kallikrein-2 (Homo sapiens, UniProt P20151); experiment: Binding affinity to human kallikrein 2
# T4 sequence (P20151 whole entry): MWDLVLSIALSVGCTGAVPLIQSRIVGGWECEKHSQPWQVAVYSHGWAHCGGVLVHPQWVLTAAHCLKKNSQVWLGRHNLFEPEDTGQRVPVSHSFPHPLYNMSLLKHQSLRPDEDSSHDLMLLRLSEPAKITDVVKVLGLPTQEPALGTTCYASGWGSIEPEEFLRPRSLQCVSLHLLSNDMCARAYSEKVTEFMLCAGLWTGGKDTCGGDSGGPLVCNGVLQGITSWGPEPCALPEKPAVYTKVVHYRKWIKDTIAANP
# [16] = Binding affinity to urease
compound,measurement,setting,value
CSCC[C@H](NC(=O)[C@H](CCCNC(=N)N)NC(=O)[C@H](Cc1cnc[nH]1)NC(=O)[C@H](CC(N)=O)NC(=O)[C@H](CCC(=O)O)NC(=O)[C@H](CC(C)C)NC(=O)CNC(=O)[C@H](CCCNC(=N)N)NC(=O)[C@H](Cc1c[nH]c2ccccc12)NC(=O)[C@H](CO)NC(=O)[C@@H](N)CS)C(=O)N[C@@H](CS)C(=O)O,Ki,[1],6.7 µM
CC(C)C[C@H](NC(=O)[C@H](Cc1ccc(O)cc1)NC(=O)[C@H](CCCNC(=N)N)NC(=O)[C@H](CO)NC(=O)[C@H](Cc1ccc(O)cc1)NC(=O)[C@H](C)NC(=O)[C@@H]1CCCN1C(=O)[C@@H](N)CS)C(=O)N[C@@H](CC(=O)O)C(=O)N[C@@H](CS)C(=O)O,Ki,[1],0.4 µM
CC(C)C[C@H](NC(=O)[C@@H]1CCCN1C(=O)[C@H](CO)NC(=O)[C@H](CS)NC(=O)[C@H](Cc1cnc[nH]1)NC(=O)[C@H](CO)NC(=O)[C@H](Cc1ccc(O)cc1)NC(=O)[C@@H](CC(=O)O)NC(=O)CN)C(=O)N[C@@H](CCCNC(=N)N)C(=O)N[C@@H](Cc1ccc(O)cc1)C(=O)N[C@@H](Cc1ccc(O)cc1)C(=O)N1CCC[C@H]1C(=O)N[C@@H](Cc1c[nH]c2ccccc12)C(=O)N[C@@H](Cc1c[nH]c2ccccc12)C(=O)N[C@@H](CCCCN)C(=O)N[C@@H](CS)C(=O)N[C@H](C(=O)N[C@@H](Cc1ccc(O)cc1)C(=O)N1CCC[C@H]1C(=O)N[C@@H](CC(=O)O)C(=O)N1CCC[C@H]1C(=O)O)[C@@H](C)O,Ki,[2],2.8 nM
CC(C)C[C@@H]1NC(=O)[C@H](C)NC(=O)[C@H](CCC(=O)O)NC(=O)[C@H](CC(=O)O)NC(=O)[C@H](C)NC(=O)[C@@H]2CCCN2C(=O)[C@@H]2CSCc3cc(cc(c3)CSC[C@@H](C(=O)NCC(N)=O)NC1=O)CSC[C@H](NC(=O)[C@H](C)N)C(=O)N[C@@H](CO)C(=O)N[C@@H](CC(=O)O)C(=O)N[C@@H](CCCNC(=N)N)C(=O)N[C@@H](Cc1ccccc1)C(=O)N[C@@H](CCCNC(=N)N)C(=O)N[C@@H](CC(N)=O)C(=O)N2 (H-ACSDRFRNCPADEALCG-NH2; linker 2-9-16 via TBMB),metabolised at 24 h,[3],90%
same,Stability,[4],Unstable
same,inhibition,Plasma kallikrein [5],Active
CC[C@H](C)[C@H](NC(=O)[C@H](CCC(=O)O)NC(=O)[C@@H](NC(=O)[C@@H]1CCCN1C(=O)[C@H](CS)NC(=O)[C@H](Cc1ccc(O)cc1)NC(=O)[C@H](CCCNC(=N)N)NC(=O)[C@H](CCCNC(=N)N)NC(=O)[C@H](CCC(=O)O)NC(=O)[C@@H](NC(=O)[C@H](CO)NC(=O)[C@H](CS)NC(=O)[C@H](C)N)[C@@H](C)O)[C@@H](C)CC)C(=O)N[C@@H](Cc1ccccc1)C(=O)N1CCC[C@H]1C(=O)N[C@@H](CS)C(=O)NCC(N)=O (H-ACSTERRYCPIEIFPCG-NH2),IC50,Plasma kallikrein [6],7.18 µM
same,inhibition,[7],inactive
same,inhibition,[8],inactive
same,inhibition,[9],inactive
N=C(N)NCCC[C@H](NC(=O)[C@H](CS)NC(=O)[C@H](CCCNC(=N)N)NC(=O)[C@H](Cc1c[nH]c2ccccc12)NC(=O)[C@H](CO)NC(=O)[C@H](Cc1ccccc1)NC(=O)[C@H](CS)NC(=O)[C@@H](N)CS)C(=O)N[C@@H](CS)C(=O)O (H-CCFSWRCRC-OH),Ki,[10],1000 nM
CC(C)C[C@H](NC(=O)[C@H](Cc1ccccc1)NC(=O)[C@H](Cc1c[nH]c2ccccc12)NC(=O)[C@H](CCC(N)=O)NC(=O)[C@H](CC(C)C)NC(=O)[C@H](CC(C)C)NC(=O)[C@H](CCCN=C(N)N)NC(=O)[C@H](CC(C)C)NC(=O)[C@@H](N)CS)C(=O)N[C@@H](Cc1c[nH]c2ccccc12)C(=O)N[C@@H](C)C(=O)N[C@@H](CS)C(=O)O (H-CLRLLQWFLWAC-OH),Ki,[11],200 nM
CC[C@H](C)[C@H](NC(=O)[C@H](CS)NC(=O)[C@H](Cc1ccc(O)cc1)NC(=O)[C@H](C)NC(=O)[C@@H](NC(=O)[C@@H](N)CS)C(C)C)C(=O)N[C@@H](CCC(=O)O)C(=O)N[C@@H](Cc1cnc[nH]1)C(=O)N[C@@H](Cc1cnc[nH]1)C(=O)N[C@@H](CS)C(=O)N[C@@H](Cc1c[nH]c2ccccc12)C(=O)N[C@H](C(=O)N[C@@H](CS)C(=O)O)[C@@H](C)O (H-CVAYCIEHHCWTC-OH),Kd,[12],2900 nM
CC(C)[C@H](NC(=O)[C@@H](N)CS)C(=O)N[C@@H](Cc1cnc[nH]1)C(=O)N[C@@H](CO)C(=O)N1CCC[C@H]1C(=O)N[C@@H](CC(N)=O)C(=O)N[C@@H](CCCNC(=N)N)C(=O)N[C@@H](CCC(=O)O)C(=O)N[C@@H](CS)C(=O)O (H-CVHSPNREC-OH),IC50,[13],9 µM
CC(C)C[C@H](NC(=O)[C@@H](NC(=O)[C@H](CCC(=O)O)NC(=O)[C@H](Cc1c[nH]c2ccccc12)NC(=O)[C@H](CCC(=O)O)NC(=O)[C@@H](N)CCC(=O)O)C(C)C)C(=O)N[C@@H](CS)C(=O)N[C@@H](Cc1c[nH]c2ccccc12)C(=O)N[C@H](C(=O)N[C@@H](Cc1c[nH]c2ccccc12)C(=O)N[C@@H](CCC(=O)O)C(=O)N[C@H](C(=O)N[C@@H](CS)C(=O)N[C@@H](CCC(=O)O)C(=O)N[C@@H](CCCN=C(N)N)C(=O)O)[C@@H](C)O)[C@@H](C)O (H-EEWEVLCWTWETCER-OH),IC50,[14],1.5 nM
CC(C)C[C@H](NC(=O)[C@H](CO)NC(=O)[C@H](Cc1ccc(O)cc1)NC(=O)[C@H](CS)NC(=O)[C@H](CS)NC(=O)[C@@H](N)CCCCN)C(=O)O (H-KCCYSL-OH),Ki,[15],30 µM
H-SRFKVWWAAF-OH,IC50,Kallikrein-2,3.4 µM
H-YDFYWW-OH,IC50,[16],30 µM
